# Target: full-length Pin1 (Pin1FL) (Homo sapiens, UniProt Q13526)
# Experiment: NMR 15N-1H HSQC titration, binding to full-length Pin1
# Outline: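 15N-labeled Pin1FL and Pin1WW were expressed separately in M9 medium with 15NH4Cl, induced with 1 mM IPTG at OD600 0.5 for 4 h, and purified by Ni affinity and gel filtration (20 mM HEPES pH 7.5, 50 mM NaCl, 5 mM EDTA; Pin1FL with 1 mM TCEP). Unlabeled phosphopeptides (dialyzed into matching buffer) were titrated at 0–637 µM into 100 µM protein. 1H-15N HSQC spectra were recorded at 25 °C and 600 MHz. Apparent KD was fitted from chemical shift changes, with 15N weighted 0.17.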
# Sequence of full-length Pin1 (Pin1FL) (Q13526 whole entry): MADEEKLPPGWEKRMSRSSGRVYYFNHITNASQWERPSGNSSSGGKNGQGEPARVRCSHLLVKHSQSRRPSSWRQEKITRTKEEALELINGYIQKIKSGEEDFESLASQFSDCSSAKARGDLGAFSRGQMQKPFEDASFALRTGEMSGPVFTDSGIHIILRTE
substance,measurement,setting,value
KVAKpSPKKAKAW [H1.5],interaction strength with Pin1 among H1 peptides,"Pin1FL and Pin1WW, in words",fairly low affinity
same,apparent affinity for full-length Pin1 relative to WW domain,compared with Pin1WW,decrease

# From PMC6431256 (Biochemistry, 2018)
